Vif imaging: blocks HIV Vif function; HEK293T cells, Vif self-association by quenched fluorescence, imaging, 24 h; inhibition, % at 7.49 µM; 340,000 tested, 0.35% active; in the data active = inhibition above about 50%, passing the limit was not always enough; inconclusive = no clear call, values can overlap the other calls; inactive = below about 31%
rRNA inh HTS: selective bacterial rRNA inhibition in E. coli. E. coli WT GFP vs humanized-ribosome RFP mutants, fluorescence, 24 h; stronger effect = lower value; DMSO median 0, no signal -100. GFP signal change (wild-type ribosome), % (concentration not given with the values). 350,000 tested, 1.6% active. AID 720706;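 active = significant combined selectivity score with lowered wild-type GFP, culture density cut under 30%, mutant RFP and density less affected; inactive = any of these conditions unmet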
Env fusion inh: inhibitors of HIV Env-mediated cell fusion | HeLa-JRFL Env/CEM21 cell fusion, luciferase | inhibition, % at 12.3 µM | 360,000 tested, 1.1% active;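 active = mean replicate inhibition score of at least 50 and every replicate individually at or above 50; inconclusive = only one of the two criteria met; inactive = mean below 50 and not all replicates reaching 50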
S100A4 MyoIIA: blocks human S100A4 binding to myosin IIA peptide; P26447; inhibition, % at 10.7 µM; S100A4/TAMRA-MyoIIA peptide fluorescence polarization; AID 652163; 360,000 tested, 0.14% active;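 active = mean inhibition of at least 70% across replicates, with every replicate also reaching that level; inconclusive = mean inhibition reaches 70% but some replicates fall short; inactive = mean inhibition below 70%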
Target sequence (P26447 whole entry, looked up): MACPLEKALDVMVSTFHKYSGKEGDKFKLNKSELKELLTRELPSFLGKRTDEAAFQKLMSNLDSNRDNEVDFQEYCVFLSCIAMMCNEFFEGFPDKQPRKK
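Test system: S100A4 monomer protein. Medium: HEPES buffer with Ca2+, pH 7.2. Reagent: fluorescent myosin IIA peptide, 5 nM. Compound dosing: single-point compound testing. Timing: 5 min between mix addition and reading. Benchmarks: DMSO neutral and TFP positive wells.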
FN deposit inh: fibronectin deposition inhibition | AH1F fibroblasts, Alexa488-fibronectin deposition fluorescence, overnight | inhibition, % at 12.6 µM | 350,000 tested, 0.086% active | AID 743247;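 active = mean inhibition across replicates of 30% or more, regardless of how many single replicates reach that level; inconclusive = mean under 30% yet at least half of replicates reach 30%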
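Test system: AH1F fibroblast monolayer depositing Alexa488-labelled fibronectin into matrix. Input: 10000 cells per well. Technique: fluorescence, ex 485 nm, em 525 nm. Buffer or medium: DMEM plus 2% serum, read in PBS. Timing: 1 h cell adhesion before compound, then overnight fibronectin incubation. Compound: single dose, pinned. Read-out basis: inhibition from reduced deposited-fibronectin fluorescence.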
miR122 inh: inhibitors of miR-122 in Huh7 cells. Huh7 miR-122 Renilla luciferase sensor, 48 h; neutral wells = 0, positive control = 100. activation (reporter increase), % at 12.5 µM. 340,000 tested, 0.3% active. AID 602342;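 active = mean replicate activation score at least 90 and every replicate individually at or above 90; inconclusive = only one of the two criteria met; inactive = neither criterion met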;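 also: higher luciferase means less miR-122 activity so hits act as miR-122 inhibitors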
AID977621: wild-type E. coli growth inhibition versus H69 humanized strain – H69 mutant RFP, wild-type GFP, cherry-pick, dose response | shares compounds with rRNA inh HTS | activity change, negative = inhibition at 50 µM | AID 977621 | 1,900 tested, under 10 active | fluorescence, 24 h;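 active = Wild-type ribosome reporter drop at least double the humanized mutant ribosome reporter drop, growth loss under a set limit; inconclusive = no clear call, values can overlap the other calls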;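 also: wild-type GFP and H69 mutant RFP strains grown together 50/50 in each well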
AID977628: E. coli growth inhibition, wild-type GFP versus h24 humanized RFP strain, dose response, h24 mutant RFP vs wild-type GFP, cherry-pick; 1,900 tested, under 10 active; shares compounds with rRNA inh HTS; activity change, negative = inhibition at 50 µM; E. coli WT GFP strain growth, fluorescence, 24 h;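 active = compound lowering the normal-ribosome reporter at least twice as much as the humanized-ribosome reporter, growth loss under a set limit; inconclusive = no clear call, values can overlap the other calls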;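 also: wild-type GFP and h24 humanized RFP strains co-cultured 1 to 1 per well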
Of the large screens only hits and unclear results are named; the others gave an inactive call (follow-up assays come after a bar, where shown). Compounds with a hit are over-represented: about 2.6% of the library has one in this group of screens.

CC(=O)Nc1ccc(NC(=O)CSc2nc3ccccc3c(=O)n2CCCN2CCOCC2)cc1	none
CCCC#Cc1cnc2c(c1)C(=O)N([C@H](C)CO)C[C@H](C)[C@H](CN(C)Cc1ccc3c(c1)OCO3)O2	none (no result: Vif imaging, Env fusion inh, S100A4 MyoIIA, FN deposit inh, miR122 inh)
O=C(O)CC(CC(=O)Nc1ccc2ccccc2n1)c1ccccc1 (stereo not given)	rRNA inh HTS -19.5 (no result: miR122 inh) | AID977621 inactive | AID977628 inactive
Cc1noc(C)c1S(=O)(=O)Nc1ccc2c(c1)C(=O)N([C@H](C)CO)C[C@@H](C)[C@H](CN(C)Cc1ccc(C(F)(F)F)cc1)O2	none (no result: Vif imaging)
C[C@H]1CN([C@@H](C)CO)C(=O)Cc2cc(NC(=O)Nc3ccc(F)cc3)ccc2O[C@H]1CN(C)C(=O)Nc1ccc(F)cc1	none (no result: Vif imaging, FN deposit inh)
COc1ccc(NS(=O)(=O)c2cccc3ccccc23)cc1	rRNA inh HTS -39 (no result: miR122 inh) | AID977621 inactive
Cc1cc(C(=O)Nc2ccc3c(c2)C(=O)N(C)[C@@H]2CC[C@H](CC(=O)N[C@H](C)c4ccccc4)O[C@H]2CO3)no1	none (no result: Vif imaging)
COc1ccccc1-c1ccc([C@@H]2[C@H]3CN(C(=O)c4ccncc4)CCCCN3[C@H]2CO)cc1	none (no result: Vif imaging, Env fusion inh, FN deposit inh)
Cc1ccccc1-n1ncc2c1CC(C)(C)CC2NC(=O)CCN1Cc2ccccc2C1=O (stereo not given)	rRNA inh HTS -23.9 | AID977621 inactive
Cc1ccc(NC(=O)c2c(C)noc2-c2snnc2C)cc1	rRNA inh HTS -22 (no result: miR122 inh) | AID977628 inconclusive
Cc1ccc(NS(=O)(=O)c2cc(C(=O)N3CCc4ccccc4C3)ccc2Cl)cc1	rRNA inh HTS -29 (no result: Env fusion inh, FN deposit inh) | AID977621 inactive
Cc1ccc(S(=O)(=O)Nc2ccccc2CNc2cccc(C)n2)cc1	rRNA inh HTS -16 | AID977621 inactive | AID977628 inconclusive
COc1ccc2c3c(n(C)c2c1)[C@H](CO)N(CC1CCOCC1)CC31CN(C(=O)c2cccc(F)c2)C1	none (no result: Vif imaging, Env fusion inh, S100A4 MyoIIA, FN deposit inh, miR122 inh)
C[C@@H]1CN([C@@H](C)CO)C(=O)Cc2cc(NC(=O)CCN3CCOCC3)ccc2O[C@@H]1CN(C)C(=O)Nc1ccccc1	none (no result: Vif imaging, Env fusion inh, S100A4 MyoIIA, FN deposit inh)
CCNC(=O)C[C@@H]1CC[C@H]2[C@H](COc3ccc(NC(=O)Nc4ccc(C)cc4)cc3C(=O)N2C)O1	none (no result: Vif imaging)
CCOC(=O)c1ccc(NC(=O)c2ccc(OC(C)C)c(OC)c2)cc1	rRNA inh HTS -25.8 (no result: FN deposit inh, miR122 inh) | AID977621 inactive | AID977628 inactive
O=[N+]([O-])c1ccc(Cl)cc1NCc1cccnc1	rRNA inh HTS -21 (no result: miR122 inh) | AID977621 inactive | AID977628 inconclusive
CC(C)C[C@H]1COc2cccc(N3CCC[C@@H]3CO)c2S(=O)(=O)N1	none (no result: Vif imaging, miR122 inh)
CC(C)NC(=O)N(C)C[C@H]1Oc2c(cccc2N(C)C)C(=O)N(C)C[C@@H]1C	none (no result: Vif imaging, Env fusion inh, S100A4 MyoIIA, miR122 inh)
O=C(CC1CC1)N1[C@H](CO)[C@@H]2c3ccccc3N(S(=O)(=O)c3ccccc3)C[C@@H]21	none (no result: Vif imaging, Env fusion inh, FN deposit inh)
CCCc1nc2oc3c(NCCCN(C)C)ncnc3c2c2c1CCCC2	rRNA inh HTS -23 | AID977621 inactive
O=C(NCc1nc2ccccc2[nH]1)c1ccc(S(=O)(=O)N2CCCC2)cc1	rRNA inh HTS -29 | AID977621 inactive
CC(C)NC(=O)Nc1cccc2c1O[C@H](CN(C)C(=O)OC(C)(C)C)[C@H](C)CN(C)C2=O	none (no result: Vif imaging, Env fusion inh, S100A4 MyoIIA, miR122 inh)
O=C(c1ccc(-n2cccn2)cc1)N1CCc2ccccc2C1	rRNA inh HTS -27.3 | AID977621 inactive | AID977628 inconclusive
CC(=O)Oc1c(Cl)cc(N(C(C)=O)S(=O)(=O)c2ccccc2)c2ccccc12	rRNA inh HTS -36.6 | AID977621 inconclusive

Screening data from PubChem.
